This passage reports IC50 results from ChEMBL document CHEMBL1152746, “Inhibitors of adenosine consuming parasites through polymer-assisted solution phase synthesis of lipophilic 5'-amido-5'-deoxyadenosine derivatives” (Bioorg Med Chem, 2009).

For this assay, the system named is Plasmodium falciparum. The assay can be described thus: Antiplasmodial activity against Plasmodium falciparum K1 as [3H]hypoxanthine uptake. The note with it: K1, 72 h. Format: functional, organism-based. A digest of the protocol: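 Erythrocytic stages of chloroquine- and pyrimethamine-resistant K1 strain grown in washed human A+ red cells, 2.5% hematocrit, 0.3% parasitemia. Medium was hypoxanthine-free RPMI 1640 with HEPES, NaHCO3, neomycin and AlbuMAX. DMSO stocks (10 mg/mL) tested as serial doubling dilutions for 48 h at 37 °C under 4% CO2, 3% O2, 93% N2. [3H]hypoxanthine then added for 24 h, cells harvested onto filters, scintillation counted.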

As usually defined, the IC50 is the concentration that gives 50% inhibition. A high value points to lower potency. Consider `COc1cccc(CC(=O)NC[C@H]2O[C@@H](n3cnc4c(NCc5ccc(Oc6ccccc6)cc5)ncnc43)[C@H](O)[C@@H]2O)c1`, for which half-maximal inhibition (IC50) was put at 3.4 µM.

With `O=C(NC[C@H]1O[C@@H](n2cnc3c(NCc4ccc(Oc5ccccc5)cc4)ncnc32)[C@H](O)[C@@H]1O)c1cc(Cl)cc(Cl)c1`, the IC50 amounted to 3.5 µM.

In turn, `O=C(CCCc1c[nH]c2ccccc12)NC[C@H]1O[C@@H](n2cnc3c(NCc4ccc(Oc5ccccc5)cc4)ncnc32)[C@H](O)[C@@H]1O` returned an IC50 greater than 8.5 µM.

As to `O=C(Cc1cccc(Cl)c1)NC[C@H]1O[C@@H](n2cnc3c(NCc4ccc(Oc5ccccc5)cc4)ncnc32)[C@H](O)[C@@H]1O`, it took 3.1 µM to reach half-maximal inhibition (IC50).

`CCN(CC)CCCC(C)Nc1ccnc2cc(Cl)ccc12` (stereo unspecified) [CHLOROQUINE] gave an IC50 of 0.9 µM.

`CC(C)=CC(=O)NC[C@H]1O[C@@H](n2cnc3c(NCc4ccc(Oc5ccccc5)cc4)ncnc32)[C@H](O)[C@@H]1O` came in with an IC50 of 4.3 µM.

`O=C(NC[C@H]1O[C@@H](n2cnc3c(NCc4ccc(Oc5ccccc5)cc4)ncnc32)[C@H](O)[C@@H]1O)c1ccc2c(c1)[nH]c(=O)n2COc1ccccc1`: the IC50 came out at 3.3 µM.

In the case of `C=CCn1cnc2cc(C(=O)NC[C@H]3O[C@@H](n4cnc5c(NCc6ccc(Oc7ccccc7)cc6)ncnc54)[C@H](O)[C@@H]3O)ccc21`, the IC50 came out at 2.7 µM.

As to `COCCCn1c(=O)[nH]c2cc(C(=O)NC[C@H]3O[C@@H](n4cnc5c(NCc6ccc(Oc7ccccc7)cc6)ncnc54)[C@H](O)[C@@H]3O)ccc21`, the midpoint of inhibition, the IC50, lay at 0.9 µM.

On to `O=C(CCCc1ccccc1)NC[C@H]1O[C@@H](n2cnc3c(NCc4ccc(Oc5ccccc5)cc4)ncnc32)[C@H](O)[C@@H]1O`, for which the midpoint of inhibition, the IC50, lay at 2.6 µM.

The compound `CC(C)CCC(=O)NC[C@H]1O[C@@H](n2cnc3c(NCc4ccc(Oc5ccccc5)cc4)ncnc32)[C@H](O)[C@@H]1O` showed a half-maximal inhibitory concentration (IC50) of 4.6 µM.

`O=C(NC[C@H]1O[C@@H](n2cnc3c(NCc4ccc(Oc5ccccc5)cc4)ncnc32)[C@H](O)[C@@H]1O)c1ccc2c(c1)[nH]c(=O)n2Cc1ccccn1` displayed an IC50 of 2.1 µM.

Consider `CCCCCn1cnc2cc(C(=O)NC[C@H]3O[C@@H](n4cnc5c(NCc6ccc(Oc7ccccc7)cc6)ncnc54)[C@H](O)[C@@H]3O)ccc21`, for which half-maximal inhibition (IC50) was put at 1.5 µM.

Consider `CCCCn1c(=O)[nH]c2cc(C(=O)NC[C@H]3O[C@@H](n4cnc5c(NCc6ccc(Oc7ccccc7)cc6)ncnc54)[C@H](O)[C@@H]3O)ccc21`, for which the IC50 was 3.1 µM.

In turn, `O=C(NC[C@H]1O[C@@H](n2cnc3c(NCc4ccc(Oc5ccccc5)cc4)ncnc32)[C@H](O)[C@@H]1O)c1ccc(Oc2ccccc2)cc1` displayed an IC50 of 3.3 µM.

`O=C(Cc1cccc2ccccc12)NC[C@H]1O[C@@H](n2cnc3c(NCc4ccc(Oc5ccccc5)cc4)ncnc32)[C@H](O)[C@@H]1O` showed an IC50 of 0.3 µM.

`O=C(NC[C@H]1O[C@@H](n2cnc3c(NCc4ccc(Oc5ccccc5)cc4)ncnc32)[C@H](O)[C@@H]1O)c1ccc2c(c1)[nH]c(=O)n2CCC1=CCCCC1`: half-maximal inhibition (IC50) was put at 2.9 µM.

`O=C(NC[C@H]1O[C@@H](n2cnc3c(NCc4ccc(Oc5ccccc5)cc4)ncnc32)[C@H](O)[C@@H]1O)c1ccc2c(c1)ncn2Cc1ccccn1`: the half-maximal inhibitory concentration (IC50) was 4 µM.

The compound `COCCCn1cnc2cc(C(=O)NC[C@H]3O[C@@H](n4cnc5c(NCc6ccc(Oc7ccccc7)cc6)ncnc54)[C@H](O)[C@@H]3O)ccc21` gave an IC50 of 2.6 µM.

`O=C(NC[C@H]1O[C@@H](n2cnc3c(NCc4ccc(Oc5ccccc5)cc4)ncnc32)[C@H](O)[C@@H]1O)c1ccc2c(c1)ncn2Cc1cccc2ccccc12` displayed an IC50 of 2.2 µM.

Regarding `O=C(CCCOc1ccccc1)NC[C@H]1O[C@@H](n2cnc3c(NCc4ccc(Oc5ccccc5)cc4)ncnc32)[C@H](O)[C@@H]1O`, the IC50 was 2.8 µM.
